Experimental findings from ChEMBL document CHEMBL3396946, “Design, synthesis and pharmacological evaluation of N-[4-(4-(alkyl/aryl/heteroaryl)-piperazin-1-yl)-phenyl]-carbamic acid ethyl ester derivatives as novel anticonvulsant agents” (Bioorg Med Chem Lett, 2015) are described below.

Calls of active or inactive are those of the source. No cut-off for these calls is given here.

In series [1] the test system is Mus musculus. As to the kind of experiment: Anticonvulsant activity in intraperitoneally dosed Swiss albino mouse assessed as reduction in electrical stimulus-induced seizures after 0.5 hrs by maximal electroshock seizure test. It is filed as functional. In short, it runs like this:
(§1)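 Adult male Swiss albino mice; test agents given i.p. at 30, 100 and 300 mg/kg, with animals examined 0.5 h and 4.0 h after injection. Value is the minimal dose protecting half or more of the mice; a dash means no activity at 300 mg/kg.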
A general note: In the maximal electroshock model the usual endpoint is tonic extension of the hind limbs.

Series [2] concerns Mus musculus. Put plainly: Anticonvulsant activity in intraperitoneally dosed Swiss albino mouse assessed as reduction in clonic seizures after 0.5 hrs by subcutaneous pentylenetetrazole seizure test. The class given is functional. In short, it runs like this:
as §1

Series [3] has as its system Mus musculus. Put plainly: Anticonvulsant activity in Swiss albino mouse assessed as reduction in electrical stimulus-induced seizures at 300 mg/kg, ip after 4 hrs by maximal electroshock seizure test. It is filed as functional, organism-based. Also noted: dose 300 mg/kg. In short, it runs like this:
as §1

For series [4], the system named is Mus musculus. As to the kind of experiment: Anticonvulsant activity in Swiss albino mouse assessed as reduction in clonic seizures at 300 mg/kg, ip after 4 hrs by subcutaneous pentylenetetrazole seizure test. The class given is functional, organism-based. On the set-up: dose 300 mg/kg. In short, it runs like this: as §1
The test system of series [5] is Mus musculus. Put plainly: Toxicity in Swiss albino mouse assessed as induction of sedation at 100 mg/kg, ip after 0.5 hrs during maximal electroshock seizure test. The class given is organism-based. On the set-up: dose 100 mg/kg, route intraperitoneal. To be noted: in vivo.
Series [6] concerns Mus musculus. Put plainly: Toxicity in Swiss albino mouse assessed as induction of sedation at 300 mg/kg, ip after 0.5 hrs during subcutaneous pentylenetetrazole seizure test. It is filed as organism-based. Also noted: dose 300 mg/kg.
In series [7] the test system is Mus musculus. Put plainly: Anticonvulsant activity in intraperitoneally dosed Swiss albino mouse assessed as reduction in electrical stimulus-induced seizures after 4 hrs by maximal electroshock seizure test. The class given is functional. In short, it runs like this: as §1
A short description of series [8]: Neurological toxicity in intraperitoneally dosed Swiss albino mouse assessed as motor impairment after 0.5 hrs by rotarod test. The class given is organism-based. The conditions noted are these: in vivo, ip, read-out: MTD50. (In general: Falling from the rotarod earlier than controls is read as motor impairment.)
Series [9] in a line: Neurological toxicity in intraperitoneally dosed Swiss albino mouse assessed as motor impairment after 4 hrs by rotarod test. The class given is organism-based. The conditions noted are these: in vivo, ip, read-out: MTD50.
In series [10] the test system is Mus musculus. Put plainly: Toxicity in Swiss albino mouse assessed as induction of myoclonic jerks at 100 mg/kg, ip after 0.5 hrs during subcutaneous pentylenetetrazole seizure test. The class given is organism-based. Also noted: dose 100 mg/kg.
Series [11] deals with Mus musculus. Put plainly: Anticonvulsant activity in Swiss albino mouse assessed as reduction in electrical stimulus-induced seizures at 300 mg/kg, ip after 0.5 hrs by maximal electroshock seizure test. The class given is functional, organism-based. On the set-up: dose 300 mg/kg. In short, it runs like this:
as §1

Series [12] concerns Mus musculus. As to the kind of experiment: Neurological toxicity in Swiss albino mouse assessed as motor impairment at 300 mg/kg, ip after 0.5 hrs by rotarod test. It is filed as organism-based. Also noted: dose 300 mg/kg, route intraperitoneal. To be noted: in vivo. In short, it runs like this: (§2)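 Adult male Swiss albino mice dosed i.p. at 30, 100 and 300 mg/kg, examined at 0.5 h and 4.0 h. Neurotoxicity is scored as failure to hold onto the rotating rod, with three successive trials. Value is the minimal dose active in half or more of the mice.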

In series [13] the test system is Mus musculus. Put plainly: Neurological toxicity in Swiss albino mouse assessed as motor impairment at 300 mg/kg, ip after 4 hrs by rotarod test. On the set-up: dose 300 mg/kg, route intraperitoneal. It is filed as organism-based. To be noted: in vivo. In short, it runs like this: as §2
The test system of series [14] is Mus musculus. Put plainly: Toxicity in Swiss albino mouse assessed as induction of myoclonic jerks at 300 mg/kg, ip after 0.5 hrs during subcutaneous pentylenetetrazole seizure test. The class given is organism-based. Also noted: dose 300 mg/kg.
In series [15] the test system is Mus musculus. Put plainly: Anticonvulsant activity in Swiss albino mouse assessed as reduction in clonic seizures at 300 mg/kg, ip after 0.5 hrs by subcutaneous pentylenetetrazole seizure test. The class given is functional, organism-based. Also noted: dose 300 mg/kg. In short, it runs like this:
as §1

The test system of series [16] is Mus musculus. As to the kind of experiment: Toxicity in Swiss albino mouse assessed as induction of death following tonic extension at 300 mg/kg, ip after 4 hrs during maximal electroshock seizure test. The class given is organism-based. Also noted: dose 300 mg/kg, route intraperitoneal. To be noted: in vivo.
The test system of series [17] is Mus musculus. Put plainly: Anticonvulsant activity in intraperitoneally dosed Swiss albino mouse assessed as reduction in clonic seizures after 4 hrs by subcutaneous pentylenetetrazole seizure test. The class given is functional. In short, it runs like this:
as §1

Series [18] deals with Mus musculus. Put plainly: Toxicity in Swiss albino mouse assessed as induction of myoclonic jerks at 100 mg/kg, ip after 4 hrs during subcutaneous pentylenetetrazole seizure test. The class given is organism-based. Also noted: dose 100 mg/kg.
The test system of series [19] is Mus musculus. Put plainly: Toxicity in Swiss albino mouse assessed as induction of death following tonic extension at 300 mg/kg, ip after 0.5 hrs during maximal electroshock seizure test. It is filed as organism-based. Also noted: dose 300 mg/kg, route intraperitoneal. To be noted: in vivo.
For series [20], the system named is Mus musculus. As to the kind of experiment: Anticonvulsant activity in Swiss albino mouse model of pentylenetetrazole-induced kindling related chronic epilepsy assessed as reduction in seizure severity score by at 5 mg/kg, ip administered daily for 5 weeks followed by injection of 30 mg/kg, ip PTZ on every alternate day till full kindling development. It is filed as functional, organism-based. In short, it runs like this: (§3)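 Adult male Swiss albino mice are randomised into seven groups (n = 8; n = 9 for PTZ-only). Treatment is i.p. for 35 days. PTZ is given at 30 mg/kg i.p. on alternate days for 5 weeks. Control mice receive saline; phenobarbital 30 mg/kg i.p. is the reference. Seizure score is rated visually each week. Data are mean ± SEM, ANOVA with Tukey's test.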

The subject of series [21] is Mus musculus. Put plainly: Anticonvulsant activity in Swiss albino mouse model of pentylenetetrazole-induced kindling related chronic epilepsy assessed as reduction in seizure severity score by at 10 to 30 mg/kg, ip administered daily for 5 weeks followed by injection of 30 mg/kg, ip PTZ on every alternate day till full kindling development. The class given is functional, organism-based. In short, it runs like this:
as §3

Series [22] has as its system Mus musculus. As to the kind of experiment: Reduction in MDA level in brain of Swiss albino mouse model of pentylenetetrazole-induced kindling related chronic epilepsy at 5 to 30 mg/kg, ip administered daily for 5 weeks followed by injection of 30 mg/kg, ip PTZ on every alternate day till full kindling development by spectrophotometry. The class given is functional, organism-based. In short, it runs like this: (§4)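 PTZ-kindled mice (30 mg/kg i.p. on alternate days for 5 weeks) receive i.p. treatment (5, 10, 20, 30 mg/kg) for 35 days. At the end, mice are killed under ether and brains stored at -20 °C for up to 10 h. Readouts are GSH (µg/g wet tissue), MDA (nmol/µg protein), GSH-Px (U/g protein) and NO (µmol/g protein). n = 8 per group (PTZ group n = 6); mean ± SEM, ANOVA with Tukey's test.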

The test system of series [23] is Mus musculus. Put plainly: Increase in GSH level in brain of Swiss albino mouse model of pentylenetetrazole-induced kindling related chronic epilepsy at 5 to 30 mg/kg, ip administered daily for 5 weeks followed by injection of 30 mg/kg, ip PTZ on every alternate day till full kindling development by Ellman's reagent based assay. The class given is functional, organism-based. In short, it runs like this:
as §4
A general note: DTNB colorimetry detects thiols as they appear.

Series [24] has as its system Mus musculus. Put plainly: Increase in GSH-Px level in brain of Swiss albino mouse model of pentylenetetrazole-induced kindling related chronic epilepsy at 5 to 30 mg/kg, ip administered daily for 5 weeks followed by injection of 30 mg/kg, ip PTZ on every alternate day till full kindling development. It is filed as functional, organism-based. In short, it runs like this:
as §4

In series [25] the test system is Mus musculus. As to the kind of experiment: Reduction in nitric oxide level in brain of Swiss albino mouse model of pentylenetetrazole-induced kindling related chronic epilepsy at 10 to 30 mg/kg, ip administered daily for 5 weeks followed by injection of 30 mg/kg, ip PTZ on every alternate day till full kindling development by Griess reagent based assay. The class given is functional, organism-based. In short, it runs like this: as §4

Series [26] has as its system Mus musculus. Put plainly: Reduction in nitric oxide level in brain of Swiss albino mouse model of pentylenetetrazole-induced kindling related chronic epilepsy at 5 mg/kg, ip administered daily for 5 weeks followed by injection of 30 mg/kg, ip PTZ on every alternate day till full kindling development by Griess reagent based assay. The class given is functional, organism-based. In short, it runs like this: as §4

Turning to `CCOC(=O)Nc1ccc(N2CCN(c3ccc(C(F)(F)F)cc3)CC2)cc1`, the MED50 worked out at 100 mg/kg in series [1] and 300 mg/kg in series [2]. In addition, the result in [3] and in series [4] was inactive. For the same molecule, the Activity entry in series [5] and in series [6] was “Toxic” throughout.

Consider `CCOC(=O)Nc1ccc(N2CCN(c3ccc(C)cc3)CC2)cc1`, for which the figures for the MED50 in series [1], in series [7] and in series [2] were 30 mg/kg, 100 mg/kg and 100 mg/kg, respectively. For the same molecule, the TD50 at 0.5 h in [8] came out at 100 mg/kg. In addition, the TD50 at 4 h in series [9] was 100 mg/kg. Also, the outcome in [4] was inactive. Besides, the Activity entry in series [10] is listed as “Toxic”.

As to `CCOC(=O)Nc1ccc(N2CCN(Cc3ccc4c(c3)OCO4)CC2)cc1`, the MED50 in [2] was 300 mg/kg. The outcome in [11], in series [3] and in series [4] was inactive. Also, the Activity entry in [12] is recorded as “Non-toxic”; in series [13], “Non-toxic”; in [14], “Toxic”.

With `CCOC(=O)Nc1ccc(N2CCN(c3ccncc3)CC2)cc1`, the MED50 in [1] turned out to be 100 mg/kg; in [7], 300 mg/kg. Further, the TD50 at 0.5 h in [8] worked out at 300 mg/kg. In series [9], the TD50 at 4 h is 100 mg/kg. Also, the result in series [15] and in series [4] was inactive. Moreover, the Activity result in series [16] is “Toxic”.

For `CCOC(=O)Nc1ccc(N2CCN(C(c3ccc(F)cc3)c3ccc(F)cc3)CC2)cc1`, the MED50 in series [7] was determined as 300 mg/kg; in series [17], 100 mg/kg. Further, the outcome in [11] and in series [15] was inactive. The Activity entry is “Non-toxic” in [12], “Non-toxic” in [13] and “Toxic” in series [18].

With `CCOC(=O)Nc1ccc(N2CCN(c3ncccn3)CC2)cc1`, the MED50 in [1] stood at 100 mg/kg; in series [7], 300 mg/kg. The outcome in series [15] and in series [4] was inactive. Further, the Activity result was “Non-toxic” in [12], “Non-toxic” in [13] and “Toxic” in series [19].

For the molecule `CCOC(=O)Nc1ccc(N2CCN(c3ccc(C(C)=O)cc3)CC2)cc1`, the MED50 in [1] stood at 30 mg/kg; in [7] it was 100 mg/kg; in series [2] it was 100 mg/kg; in series [17], 100 mg/kg. For the same molecule, the Activity entry in [12] and in series [13] was “Non-toxic” each time. In addition, the result in [20], in series [21], in [22], in series [23], in [24] and in series [25] was Active. The outcome in series [26] was inactive.
